Bioassay records from PubChem BioAssay.
Hits are enriched below; roughly 3.1% of the tested compounds scored in any of these assays.
CFTR F508del cor = F508del CFTR correction, initial screen, CFBE line, single point. CFBE cells, YFP halide quenching; stimulated with forskolin plus potentiator P3; % fluorescence drop versus neutral controls. activity (quench increase), % at 7.58 µM. 350,000 tested, 0.36% active. AID 720511, 2013;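 active means mean added fluorescence quench of at least 8% versus neutral control, with both replicates also reaching 8%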;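 further: cells transiently co-express mutant CFTR-F508del with the halide-sensitive YFP; corrector assay measuring rescue of mutant channel to the surface after 24 h compound exposure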
Ecoli rRNA inh = reduced GFP signal of wild-type E. coli, primary screen, bacterial rRNA inhibitor project, GFP/RFP fluorescence, OD600, single point. E. coli WT GFP vs humanized-ribosome RFP mutants, 24 h; stronger effect = lower value; DMSO median 0, no signal -100. GFP signal change (wild-type ribosome), % (no concentration beside the values). 350,000 tested, 1.6% active;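 active means significant combined selectivity score with lowered wild-type GFP, culture density cut under 30%, mutant RFP and density less affected; inactive means any of these conditions unmet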
INS-1E GSIS act = GLuc luminescence reporter in INS-1E cells, primary screen for activators of glucose-dependent secretion of insulin; INS-1E GLuc reporter insulin secretion, 2-3 h; activation, % at 16.6 µM; 370,000 tested, 0.61% active;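 active means lowest replicate activation of at least 40%, so every replicate reaches that level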;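 further: 0% = median of neutral control wells and 100% = median of IBMX positive control wells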
Env fusion inh = inhibitors of HIV-1 Env-driven cell-cell fusion, primary screen, HeLa-JRFL effector, CEM21 target cells, luciferase | inhibition, % at 12.3 µM | 360,000 tested, 1.1% active | AID 651610, 2012;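 active means mean replicate inhibition score of at least 50 and every replicate individually at or above 50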;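 further: 0% = plate neutral controls and 100% = maraviroc near 300 nM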
Cneo AK release = Cryptococcus neoformans cell lysis inducers, primary screen, AK release luminescence, single concentration; C. neoformans lysis, adenylate kinase release luminescence, 4 h; normalised: neutral wells 0, clomiphene wells 100; AID 651654, 2012; lysis activity, % at 15 µM; 360,000 tested, 0.2% active;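 active means mean lysis activity across replicates of at least 80%, whatever share of replicates individually reach that level; inactive means mean lysis activity below 80%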
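Material – log-phase Cryptococcus neoformans yeast cells · Input – 5 × 10^6 yeast cells/mL · Medium – fresh YPD growth medium · Doses – single compound concentration per well · Timing – static 4 h at 37 °C with compound, 1 h detection · Detection – adenylate kinase release luminescence · Read-out – signal increase indicating cell lysis · Control set – Clomiphene as positive lysis control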
miR-122 sensor = miR-122 Renilla sensor signal increase in Huh7, primary screen, miR-122 inhibitor project, cell-based, single point, plate reader; Huh7 miR-122 Renilla luciferase sensor, 48 h; neutral wells = 0, positive control = 100; activation (reporter increase), % at 12.5 µM; 340,000 tested, 0.3% active;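 active means mean replicate activation score at least 90 and every replicate individually at or above 90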;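 further: higher luciferase means less miR-122 activity so hits act as miR-122 inhibitors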
Numbers without * were called inactive; [ ] = another dose, or the depositor's remark.

`O=C1CC[C@@H](O)CCN1CC[C@H](Sc1ccccc1)c1ccccc1` gave CFTR F508del cor 1.2, Ecoli rRNA inh -30.7*, INS-1E GSIS act -7.0, Env fusion inh -7.7, Cneo AK release 2.3 and miR-122 sensor -3.5.
For CO[C@H]1CN(C)C(=O)c2ccc(NC(C)=O)cc2OC[C@@H](C)N(Cc2cccc(F)c2)C[C@@H]1C the results were CFTR F508del cor -0.6, Ecoli rRNA inh -4.3, INS-1E GSIS act 8.5 and miR-122 sensor -5.6[16.7 µM].
For CC[C@]12c3[nH]c4ccccc4c3CCN1C(=O)C(CC(=O)NCc1ccc(OC)c(OC)c1)C[C@@H]2C(=O)N1CCN(C(=O)C2CC2)CC1 (some centres undefined) the results were CFTR F508del cor 3.4, Ecoli rRNA inh 13.8, INS-1E GSIS act 1.0, Env fusion inh 60.8*, Cneo AK release 3.6 and miR-122 sensor -2.3.
For O=C(NC(=O)c1ccccc1Cl)C(=O)Nc1ccc(Cl)cc1 the results were CFTR F508del cor -3.4, Ecoli rRNA inh 19.8, INS-1E GSIS act 2.8, Env fusion inh -3.2, Cneo AK release -0.7 and miR-122 sensor 3.0.
COc1cccc(S(=O)(=O)N[C@H]2CC[C@H](CC(=O)NCc3ccc(Cl)cc3)O[C@@H]2CO)c1 was read as CFTR F508del cor 0.6, Ecoli rRNA inh -8.1, INS-1E GSIS act 10.6, Env fusion inh -8.2[16.7 µM] and Cneo AK release 2.4.
`Cc1ccc(C(=O)NCCSC2CCCCC2)cc1S(=O)(=O)Nc1ccccc1` gave CFTR F508del cor 2.5, Ecoli rRNA inh -20.3, INS-1E GSIS act -9.9 and miR-122 sensor 99.5*.
`COc1ccccc1C(=O)C1CCCN(C(=O)CCC(=O)c2ccccc2)C1` (centres undefined) gave CFTR F508del cor -2.6, Ecoli rRNA inh -28.4*, INS-1E GSIS act -8.9 and Env fusion inh 13.6.
Screening C/C=C/c1ccc([C@H]2[C@@H](CO)N[C@@H]2CNC(=O)C2CC2)cc1 returned CFTR F508del cor 0.7, Ecoli rRNA inh -1.0 and INS-1E GSIS act 8.5.
Screening C[C@H](NC(=O)c1ncn2c1c(=O)[nH]c1ccc(Br)cc12)c1ccccc1 returned CFTR F508del cor -1.1, Ecoli rRNA inh 21.2, INS-1E GSIS act -6.3, Env fusion inh 57.0*, Cneo AK release -1.0 and miR-122 sensor 1.9.
`CCOC(=O)Nc1ccc2c(c1)Sc1ccccc1N2C(=O)CCN1CCOCC1` gave INS-1E GSIS act 107.3*, Cneo AK release 2.5 and miR-122 sensor 5.3.
CCN(CC)c1ccc(NC(=O)c2ccccn2)cc1S(=O)(=O)Nc1ccccc1OC was read as CFTR F508del cor -3.9, Ecoli rRNA inh -3.6, INS-1E GSIS act -4.3, Env fusion inh 17.7, Cneo AK release 0.9 and miR-122 sensor 124.5*.
Screening CCC(=O)N1C[C@H](C)[C@H](OC)CN(C)C(=O)c2ccc(NC(=O)COC)cc2OC[C@H]1C returned CFTR F508del cor -1.5, Ecoli rRNA inh 0.6 and INS-1E GSIS act 0.2.
C[C@H]1CN([C@@H](C)CO)C(=O)c2cc(-c3ccc(F)cc3)cnc2O[C@@H]1CN(C)C(=O)c1ccccn1 was read as CFTR F508del cor -0.9, Ecoli rRNA inh 0.2, INS-1E GSIS act 0.8, Env fusion inh 10.2[16.7 µM], Cneo AK release -3.9 and miR-122 sensor -5.7[16.7 µM].
`CS(=O)(=O)N1[C@H](CO)[C@@H](c2ccc(C#Cc3cccc(F)c3)cc2)[C@@H]1C#N` gave CFTR F508del cor 1.1, Ecoli rRNA inh -12.9, INS-1E GSIS act -9.4, Env fusion inh 4.9[16.7 µM] and Cneo AK release -1.4.
Screening CC(C)NC(=O)N(C)C[C@@H]1Oc2cc(C#CCN(C)C)ccc2S(=O)(=O)N([C@@H](C)CO)C[C@H]1C returned CFTR F508del cor -1.4, Ecoli rRNA inh 3.0, INS-1E GSIS act 18.3, Env fusion inh -21.7[16.7 µM], Cneo AK release -6.1 and miR-122 sensor 3.0[16.7 µM].
For C[C@H]1CN([C@@H](C)CO)C(=O)c2ccccc2-c2ccccc2CO[C@@H]1CN(C)C(=O)Nc1cccc(C(F)(F)F)c1 the results were CFTR F508del cor -2.7, Ecoli rRNA inh 0.3, INS-1E GSIS act 12.5, Env fusion inh 58.7*[16.7 µM] and Cneo AK release 45.1.
`CCCOc1ccc(/C=C/C(=O)Nc2ccc([N+](=O)[O-])cc2)cc1` gave Env fusion inh 68.4*, Cneo AK release 7.3 and miR-122 sensor -4.7.
`Cc1ccc(NS(=O)(=O)c2cc(C(=O)Nc3cccc([N+](=O)[O-])c3)ccc2C)cc1` gave CFTR F508del cor -2.4, Ecoli rRNA inh -1.1, Cneo AK release 2.0 and miR-122 sensor 131.4*.
For CCN(C1CCCCC1)S(=O)(=O)c1ccc(S(=O)(=O)N(CC(=O)Nc2ccccc2)C2CC2)cc1 the results were Env fusion inh 74.8*, Cneo AK release 0.2 and miR-122 sensor -0.8.
`CCC(CC)NC(=O)CN1CCN(S(=O)(=O)c2cccs2)CC1` gave CFTR F508del cor -3.9, Ecoli rRNA inh 8.2, INS-1E GSIS act 46.7*, Env fusion inh -5.9, Cneo AK release -2.5 and miR-122 sensor -1.5.
Screening COC(=O)c1ccc(CSC2=NC[C@@H]3[C@@H]4C(=O)N(Cc5ccccc5)C(=O)[C@@H]4[C@](C)(C(=O)OC)N23)cc1 returned CFTR F508del cor 0.3, Ecoli rRNA inh 0.1, INS-1E GSIS act -0.6, Env fusion inh 27.7, Cneo AK release 7.5 and miR-122 sensor -4.0.
For COc1ccc2c3c(n(C)c2c1)[C@@H](CO)N(C(=O)Nc1ccc(F)cc1)CC31CCN(Cc2cccc(F)c2)CC1 the results were CFTR F508del cor 5.3, Ecoli rRNA inh -13.4, INS-1E GSIS act -10.7 and Env fusion inh 82.1*[16.7 µM].
Screening Cn1c(CCN2CCN(c3ccccn3)CC2)nc2cc(NC(=O)COc3ccccc3)ccc21 returned CFTR F508del cor -1.1, Ecoli rRNA inh -2.4, INS-1E GSIS act -3.9, Env fusion inh 6.9, Cneo AK release -2.0 and miR-122 sensor 7.6.
For Cc1cccc(-c2noc(CN(C(=O)c3c(-c4ccccc4Cl)noc3C)C(C)C)n2)c1 the results were CFTR F508del cor 0.1, Ecoli rRNA inh -3.0, INS-1E GSIS act -28.9, Env fusion inh 25.2, Cneo AK release 0.0 and miR-122 sensor 4.9.
Screening CCNS(=O)(=O)c1ccc(CCC(=O)N2CCN(Cc3ccccc3)CC2)cc1 returned CFTR F508del cor 1.8, Ecoli rRNA inh 4.7, INS-1E GSIS act -1.2, Env fusion inh -4.5, Cneo AK release -0.5 and miR-122 sensor -5.1.
CCCOC(c1ccccc1)(c1ccccc1)C(Oc1nc(C)cc(C)n1)C(=O)O (centres undefined) was read as CFTR F508del cor -2.4, Ecoli rRNA inh -19.2*, INS-1E GSIS act 27.0, Env fusion inh 10.6, Cneo AK release -2.0 and miR-122 sensor 1.4.
